Experimental data reported in ChEMBL document CHEMBL3351723, “New derivatives of lupane triterpenoids disturb breast cancer mitochondria and induce cell death” (Bioorg Med Chem, 2014).
Activity calls are given as the source filed them. The calls are words filed in the database; no cut-off is given here.

Tests used:
[1] = Cytotoxicity against human MCF12A cells at 0.125 to 2 ug/ml after 1 to 5 days by sulforhodamine B assay; assay type: cell-based; details: mcf-12a
Method in brief: (§1)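 Non-tumor cells seeded at 2×10^4 cells/ml and treated 24 h after seeding, in high-glucose DMEM with pyruvate, 10% FBS and penicillin-streptomycin, 37°C, 5% CO2. Compound exposure 0.125–2 μg/ml for 1, 3 and 5 days, with vehicle controls. Cells fixed and stained with sulforhodamine B for total cell mass. Data given as % of untreated control at each time point; five independent experiments.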

BJ = test: Cytotoxicity against human BJ cells at 0.125 to 2 ug/ml after 1 to 5 days by sulforhodamine B assay; assay type: cell-based; method in brief: as §1
Hs-578T [2] = test: Cytotoxicity against human Hs578T cells at 0.125 to 2 ug/ml after 1 to 5 days by sulforhodamine B assay; assay type: functional, cell-based
Method in brief: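 Sulforhodamine B growth assay in high-glucose DMEM with 10% FBS. Cancer cells seeded at 1×10^4 cells/ml; compound (0.125–2 μg/ml) added 24 h after seeding and left for 1, 3 or 5 days. Cells fixed, total mass stained. Expressed as % of untreated cells at the same time point. Mean ± SEM, five independent experiments.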

[3] = Cell cycle arrest against human Hs578T cells assessed as increase in cells at G0/G1 phase at 0.5 ug/ml after 24 to 48 hrs by propidium iodide staining based flow cytometry; assay type: functional; details: Hs-578T
Method in brief: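 Log-phase Hs578T cells exposed 24 and 48 h to 0.5 μg/ml. Adherent plus floating cells fixed in cold 70% ethanol, kept overnight at -20°C, washed into PBS-T (132 mM NaCl, 4 mM KCl, 1.2 mM NaH2PO4, 0.1% Tween). Treated with 20 μg/ml RNase for 45 min at 37°C, then propidium iodide for 30 min at 37°C. Phase percentages read by flow cytometry. Mean ± SEM, 5 experiments.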

Hs-578T [4] = test: Induction of apoptosis in human Hs578T cells assessed as increase in caspase 9 like activity at 1 ug/ml after 24 hrs; assay type: functional, cell-based
Method in brief: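 HS578T cells were treated 24 h at 1 μg/ml. Attached and floating cells were lysed in HEPES pH 7.4/CHAPS/DTT buffer. Extract protein was incubated 2 h at 37°C with […] Ac-DEVD-pNA (caspase-3) or Ac-LEHD-pNA (caspase-9). Released p-nitroanilide was read at endpoint against a pNA calibration. Six experiments, mean ± SEM.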

[5] = Induction of apoptosis in human Hs578Bst cells assessed as distribution of mitochondrial polarization and morphology at 0.25 ug/ml after 6 hrs by confocal microscopy; assay type: functional, cell-based
Method in brief: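 Cells were seeded on glass coverslips and left to attach for 24 h. They were then exposed to vehicle or 0.25 μg/ml compound for 6 h. For the last 30 min they were loaded with 100 nM TMRM in saline buffer with 15 mM glucose, and the probe was kept present during imaging. Mitochondrial polarization and morphology were imaged by fluorescence microscopy, and the TMRM fluorescence standard deviation was quantified. Four independent preparations, mean ± SEM.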

MCF7 [6] = test: Cytotoxicity against human MCF7 cells assessed as reduction in cell number in glucose-free, galactose/glutamine medium after 3 to 5 days; assay type: functional, cell-based
Method in brief: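 Cells grown in glucose-free DMEM with galactose (1.8 g/L), L-glutamine (0.584 g/L), pyruvate and 10% FBS, forcing ATP from oxidative phosphorylation. Exposed to a dose range for 1, 3 and 5 days. Cell number read by sulforhodamine B and expressed as % of control. Mean ± SEM, 5 experiments.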

Liver microsome [7] = test: Induction of mitochondrial function disruption in Wistar Han rat liver mitochondria energized with succinate assessed as State-3 level per mg of protein measured at 0.067 ug/mg of protein (reference value: 130.8 +/- 24.1 nmol/mg protein/min); assay type: functional
Liver microsome [8] = test: Induction of mitochondrial function disruption in Wistar Han rat liver mitochondria energized with succinate assessed as State-3 level per mg of protein measured at 0.133 ug/mg of protein (reference value: 130.8 +/- 24.1 nmol/mg protein/min); assay type: functional
Liver microsome [9] = test: Induction of mitochondrial function disruption in Wistar Han rat liver mitochondria energized with succinate assessed as State-4 level per mg of protein measured at 0.067 ug/mg of protein (reference value: 33.5 +/- 7.5 nmol/mg protein/min); assay type: functional
Liver microsome [10] = test: Induction of mitochondrial function disruption in Wistar Han rat liver mitochondria energized with succinate assessed as State-4 level per mg of protein measured at 0.333 ug/mg of protein (reference value: 33.5 +/- 7.5 nmol/mg protein/min); assay type: functional
Liver microsome [11] = test: Induction of mitochondrial function disruption in Wistar Han rat liver mitochondria energized with succinate assessed as State-4 level per mg of protein measured at 0.667 ug/mg of protein (reference value: 33.5 +/- 7.5 nmol/mg protein/min); assay type: functional
[12] = Induction of mitochondrial function disruption in Wistar Han rat liver mitochondria energized with succinate assessed as adenosine diphosphate/O ratio measured at 0.667 ug/mg of protein (reference value: 2.3 +/- 0.2 no_unit); assay type: functional
Liver microsome [13] = test: Induction of mitochondrial function disruption in Wistar Han rat liver mitochondria energized with succinate assessed as respiratory control ratio measured at 0.133 ug/mg of protein (reference value: 4.1 +/- 0.5 no_unit); assay type: functional
Liver microsome [14] = test: Induction of mitochondrial function disruption in Wistar Han rat liver mitochondria energized with succinate assessed as respiratory control ratio measured at 0.333 ug/mg of protein (reference value: 4.1 +/- 0.5 no_unit); assay type: functional
Liver microsome [15] = test: Induction of mitochondrial function disruption in Wistar Han rat liver mitochondria energized with succinate assessed as respiratory control ratio measured at 0.667 ug/mg of protein (reference value: 4.1 +/- 0.5 no_unit); assay type: functional
MDA-MB-231 = test: Cytotoxicity against human MDA-MB-231 cells at 0.125 to 2 ug/ml after 1 to 5 days by sulforhodamine B assay in presence of taxol; assay type: functional, cell-based
Hs-578T [16] = test: Cytotoxicity against human Hs578T cells at 0.125 to 2 ug/ml after 1 to 5 days by sulforhodamine B assay in presence of taxol; assay type: functional, cell-based
MCF7 [17] = test: Cytotoxicity against human MCF7 cells at 0.125 to 2 ug/ml after 1 to 5 days by sulforhodamine B assay in presence of taxol; assay type: functional, cell-based
Liver microsome [18] = test: Reduction in ADP-induced mitochondrial transmembrane electropotential in Wistar Han rat liver mitochondria energized with succinate at >0.7 ug/mg of protein; assay type: functional
Liver microsome [19] = test: Effect on mitochondrial transmembrane potential in Wistar Han rat liver mitochondria energized with succinate assessed as mitochondrial transmembrane electropotential at 1.333 ug/mg of protein (reference value: 216.0 +/- 7.4 mV); assay type: functional
Method in brief: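 Isolated male Wistar rat liver mitochondria (1.5 mg protein) in 125 mM sucrose, 65 mM KCl, 5 mM KH2PO4, 2.5 mM MgCl2, 5 mM HEPES pH 7.4, 30°C, with 3 μM TPP+. Compound added for 1 min, then 10 mM succinate plus 3 μM rotenone. State 3 started with ADP (83.3 nmol/mg protein). ΔΨ read with a TPP+-selective electrode and calculated by the Kamo equation without binding correction.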

| Compound | Activity [1] | Activity (BJ) | inhibition (Hs-578T [2]) | Activity [3] | Activity (Hs-578T [4]) | Activity [5] | inhibition (MCF7 [6]) | Activity (Liver microsome [7]) [nmol/min] | Activity (Liver microsome [8]) [nmol/min] | Activity (Liver microsome [9]) [nmol/min] | Activity (Liver microsome [10]) [nmol/min] | Activity (Liver microsome [11]) [nmol/min] | Ratio [12] | Ratio (Liver microsome [13]) | Ratio (Liver microsome [14]) | Ratio (Liver microsome [15]) | inhibition (MDA-MB-231) | inhibition (Hs-578T [16]) | inhibition (MCF7 [17]) | inhibition (Liver microsome [18]) | also measured |
| --- | --- | --- | --- | --- | --- | --- | --- | --- | --- | --- | --- | --- | --- | --- | --- | --- | --- | --- | --- | --- | --- |
| C=C(C)[C@@H]1CC[C@]2(COC(=O)CC[n+]3ccc(N(C)C)cc3)CC[C@]3(C)[C@H](CC[C@@H]4[C@@]5(C)CC[C@H](OC(=O)CC[n+]6ccc(N(C)C)cc6)C(C)(C)[C@@H]5CC[C@]43C)[C@@H]12.[Cl-].[Cl-] | Toxic | Toxic | Active | Active | Active | inactive | Active | 127 | 111 | 29.4 | 29.1 | 25.7 | 1.6 | 4.1 | 4.1 | 4.6 |  |  |  |  |  |
| C=C(C)[C@@H]1CC[C@]2(COC(=O)C[n+]3ccc(N(C)C)cc3)CC[C@]3(C)[C@H](CC[C@@H]4[C@@]5(C)CC[C@H](OC(=O)C[n+]6ccc(N(C)C)cc6)C(C)(C)[C@@H]5CC[C@]43C)[C@@H]12.[Cl-].[Cl-] | Toxic | Non-toxic |  | Active |  | Active | Active | 132 | 130 | 24.5 | 34.8 | 34.5 | 2.2 | 4.1 | 4.4 | 4.4 | Active | Active | Active | Active | Activity (Liver microsome [19]): 201 mV |
| C=C(C)[C@@H]1CC[C@]2(COC(=O)C[N+](C)(C)C(C)C)CC[C@]3(C)[C@H](CC[C@@H]4[C@@]5(C)CC[C@H](OC(=O)C[N+](C)(C)C(C)C)C(C)(C)[C@@H]5CC[C@]43C)[C@@H]12.[Cl-].[Cl-] | Non-toxic |  | Active | Active | Active | Active | Active | 117 | 121 | 27.5 | 27.2 | 28.8 | 2.6 | 4 | 4.2 | 4.3 | Active | Active | Active | Active |  |
| C=C(C)[C@@H]1CC[C@]2(COC(=O)C(CC)[n+]3ccc(N(C)C)cc3)CC[C@]3(C)[C@H](CC[C@@H]4[C@@]5(C)CC[C@H](OC(=O)C(CC)[n+]6ccc(N(C)C)cc6)C(C)(C)[C@@H]5CC[C@]43C)[C@@H]12 (some centres not stated) |  |  |  | Active | Active | Active | Active | 130 | 131 | 24.1 | 23.2 | 23.2 | 1.6 | 3 | 3.2 | 3.1 |  |  |  |  |  |
